Assay results published in ChEMBL document CHEMBL1795212, “Synthesis and in vitro antimalarial activity of tetraoxane-amine/amide conjugates” (Eur J Med Chem, 2011).

Legend:
Plasmodium falciparum [1] = assay: Antimalarial activity against Plasmodium falciparum W2 assessed as plasmodial LDH activity after 72 hrs; assay type: functional, organism-based
In short: (§1)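 P. falciparum D6 (chloroquine-sensitive) and W2 (chloroquine-resistant) clones screened in vitro alongside Vero cytotoxicity, up to a highest concentration of 12.5; IC50 determined.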

[2] = Selectivity index, IC50 for african green monkey Vero cells to IC50 for Plasmodium falciparum D6; assay type: functional
In short: (§2)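 Selectivity index is the cytotoxicity IC50 in Vero cells divided by the antimalarial IC50 against the stated P. falciparum clone (D6 or W2).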

[3] = Selectivity index, IC50 for african green monkey Vero cells to IC50 for Plasmodium falciparum W2; assay type: functional; in short: as §2
Vero = assay: Cytotoxicity against african green monkey Vero cells at 12.5 uM; assay type: cell-based; conditions: chlorocebus sabaeus
In short: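 Mammalian kidney Vero cells screened in vitro for cytotoxicity, in parallel with the antimalarial screen, up to a highest concentration of 12.5.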

Plasmodium falciparum [4] = assay: Antimalarial activity against Plasmodium falciparum D6 assessed as plasmodial LDH activity after 72 hrs; assay type: functional, organism-based; in short: as §1
[5] = Plasmodium falciparum, W2, 72 h, read-out: IC50
[6] = Plasmodium falciparum, D6, 72 h, read-out: IC50

In the case of `Cc1ccc(C2OOC(c3ccc(/C=N/CCc4ccccc4)cc3)OO2)cc1` (configuration not stated), the IC50 (Plasmodium falciparum [1]; [5]) is reported as 1.49 µM, the “Ratio IC50” value [2] is reported as over 7.9 and the “Ratio IC50” value [3] is reported as over 8.2. For the same compound, the Activity (Vero) was “Non-toxic” and the IC50 (Plasmodium falciparum [4]; [6]) was 1.54 µM.
In the case of `Cc1ccc(C2OOC(c3ccc(CN(C)c4ccccc4)cc3)OO2)cc1` (configuration not stated), the IC50 (Plasmodium falciparum [1]; [5]) is reported as 2.11 µM, the “Ratio IC50” value [2] is reported as over 8.4 and the “Ratio IC50” value [3] is reported as over 6. The Activity (Vero) was “Non-toxic” and the IC50 (Plasmodium falciparum [4]; [6]) was 1.51 µM.
For `Cc1ccc(C2OOC(c3ccc(C(=O)N4CCN(c5ccccc5)CC4)cc3)OO2)cc1` (configuration not stated), the IC50 (Plasmodium falciparum [1]; [5]) was 7.16 µM, the “Ratio IC50” value [2] was over 2.6 and the “Ratio IC50” value [3] was over 1.5. The Activity (Vero) was “Non-toxic” and the IC50 (Plasmodium falciparum [4]; [6]) was 4.03 µM.
In the case of `O=Cc1ccc(C2OOC(c3ccccc3)OO2)cc1` (configuration not stated), the IC50 (Plasmodium falciparum [1]; [5]) is reported as over 17.5 µM, the “Ratio IC50” value [2] is reported as over 1.3 and the “Ratio IC50” value [3] is reported as over 1. The Activity (Vero) was “Non-toxic” and the IC50 (Plasmodium falciparum [4]; [6]) was 13.2 µM.
For `Cc1ccc(C2OOC(c3ccc(/C=N\c4ccccc4S)cc3)OO2)cc1` (configuration not stated), the IC50 (Plasmodium falciparum [1]; [5]) was 5.08 µM, the “Ratio IC50” value [2] was over 1.8 and the “Ratio IC50” value [3] was over 2.4. For the same compound, the Activity (Vero) was “Non-toxic” and the IC50 (Plasmodium falciparum [4]; [6]) was 6.86 µM.
In the case of `CCc1ccc(C2OOC(c3ccc(C(=O)NCCO)cc3)OO2)cc1` (configuration not stated), the IC50 (Plasmodium falciparum [1]; [5]) is reported as 7.51 µM, the “Ratio IC50” value [2] is reported as over 2 and the “Ratio IC50” value [3] is reported as over 1.8. For the same compound, the Activity (Vero) was “Non-toxic” and the IC50 (Plasmodium falciparum [4]; [6]) was 6.67 µM.
With `C[C@@H]1CC[C@H]2[C@@H](C)C(=O)O[C@@H]3O[C@@]4(C)CC[C@@H]1[C@]32OO4` [ARTEMISININ] the IC50 (Plasmodium falciparum [1]; [5]) was 0.025 µM, the “Ratio IC50” value [2] was over 500 and the “Ratio IC50” value [3] was over 670. For the same compound, the Activity (Vero) was “Non-toxic” and the IC50 (Plasmodium falciparum [4]; [6]) was 0.03 µM.
For `COc1ccc(NCc2ccc(C3OOC(c4ccc(C)cc4)OO3)cc2)cc1` (configuration not stated), the IC50 (Plasmodium falciparum [1]; [5]) was 10.2 µM, the “Ratio IC50” value [2] was over 1.5 and the “Ratio IC50” value [3] was over 1.2. For the same compound, the Activity (Vero) was “Non-toxic” and the IC50 (Plasmodium falciparum [4]; [6]) was 8.13 µM.
In the case of `CCc1ccc(C2OOC(c3ccc(C(=O)O)cc3)OO2)cc1` (configuration not stated), the IC50 (Plasmodium falciparum [1]) is reported as “Not Active”, the Activity (Vero) is reported as “Non-toxic” and the IC50 (Plasmodium falciparum [4]) is reported as “Not Active”.
In the case of `Cc1ccccc1C1OOC(c2ccc(C=O)cc2)OO1` (configuration not stated), the IC50 (Plasmodium falciparum [1]) is reported as “Not Active”, the Activity (Vero) is reported as “Non-toxic” and the IC50 (Plasmodium falciparum [4]) is reported as “Not Active”.
With `Cc1ccc(C2OOC(c3ccc(C(=O)NCCO)cc3)OO2)cc1` (configuration not stated) the IC50 (Plasmodium falciparum [1]) was “Not Active”, the Activity (Vero) was “Non-toxic” and the IC50 (Plasmodium falciparum [4]) was “Not Active”.
For `CCCCCNC(=O)c1ccc(C2OOC(c3ccc(CC)cc3)OO2)cc1` (configuration not stated), the IC50 (Plasmodium falciparum [1]) was “Not Active”, the Activity (Vero) was “Non-toxic” and the IC50 (Plasmodium falciparum [4]) was “Not Active”.
With `CCc1ccc(C2OOC(c3ccc(C=O)cc3)OO2)cc1` (configuration not stated) the IC50 (Plasmodium falciparum [1]; [5]) was 5.99 µM, the “Ratio IC50” value [2] was over 1.4 and the “Ratio IC50” value [3] was over 2.6. For the same compound, the Activity (Vero) was “Non-toxic” and the IC50 (Plasmodium falciparum [4]; [6]) was 10.9 µM.
For `Cc1ccccc1C1OOC(c2ccc(CO)cc2)OO1` (configuration not stated), the IC50 (Plasmodium falciparum [1]; [5]) was 1.9 µM, the “Ratio IC50” value [2] was over 7.7 and the “Ratio IC50” value [3] was over 8.7. For the same compound, the Activity (Vero) was “Non-toxic” and the IC50 (Plasmodium falciparum [4]; [6]) was 2.15 µM.
With `Cc1ccc(C2OOC(c3ccc(CNc4cccc5ccccc45)cc3)OO2)cc1` (configuration not stated) the IC50 (Plasmodium falciparum [1]) was “Not Active”, the Activity (Vero) was “Non-toxic” and the IC50 (Plasmodium falciparum [4]) was “Not Active”.
With `Cc1ccc(C2OOC(c3ccc(/C=N\c4ccc(Cl)cc4)cc3)OO2)cc1` (configuration not stated) the IC50 (Plasmodium falciparum [1]; [5]) was 1.46 µM, the “Ratio IC50” value [2] was over 8.2 and the “Ratio IC50” value [3] was over 8.2. For the same compound, the Activity (Vero) was “Non-toxic” and the IC50 (Plasmodium falciparum [4]; [6]) was 1.46 µM.
With `Cc1ccc(C2OOC(c3ccc(CNCCc4ccccc4)cc3)OO2)cc1` (configuration not stated) the IC50 (Plasmodium falciparum [1]; [5]) was 6.39 µM, the “Ratio IC50” value [2] was over 1.6 and the “Ratio IC50” value [3] was over 1.9. The Activity (Vero) was “Non-toxic” and the IC50 (Plasmodium falciparum [4]; [6]) was 7.67 µM.
For `Cc1ccc(C2OOC(c3ccc(CNc4cccc(C)c4)cc3)OO2)cc1` (configuration not stated), the IC50 (Plasmodium falciparum [1]; [5]) was 2.38 µM, the “Ratio IC50” value [2] was over 4.8 and the “Ratio IC50” value [3] was over 5.3. The Activity (Vero) was “Non-toxic” and the IC50 (Plasmodium falciparum [4]; [6]) was 2.64 µM.
With `Cc1ccc(C2OOC(c3ccc(CNCc4ccccc4)cc3)OO2)cc1` (configuration not stated) the IC50 (Plasmodium falciparum [1]; [5]) was 3.44 µM, the “Ratio IC50” value [2] was over 3.7 and the “Ratio IC50” value [3] was over 3.7. The Activity (Vero) was “Non-toxic” and the IC50 (Plasmodium falciparum [4]; [6]) was 3.44 µM.
In the case of `CCc1ccc(C2OOC(c3ccc(C(=O)NCCCCCCO)cc3)OO2)cc1` (configuration not stated), the IC50 (Plasmodium falciparum [1]; [5]) is reported as 4.81 µM, the “Ratio IC50” value [2] is reported as over 3.4 and the “Ratio IC50” value [3] is reported as over 2.4. For the same compound, the Activity (Vero) was “Non-toxic” and the IC50 (Plasmodium falciparum [4]; [6]) was 3.36 µM.
In the case of `Cc1ccc(C2OOC(c3ccc(/C=N\c4ccc(Br)cc4)cc3)OO2)cc1` (configuration not stated), the IC50 (Plasmodium falciparum [1]; [5]) is reported as 4.09 µM, the “Ratio IC50” value [2] is reported as over 1.4 and the “Ratio IC50” value [3] is reported as over 2.6. The Activity (Vero) was “Non-toxic” and the IC50 (Plasmodium falciparum [4]; [6]) was 7.95 µM.
For `Cc1ccc(C2OOC(c3ccc(C(=O)NCCCO)cc3)OO2)cc1` (configuration not stated), the IC50 (Plasmodium falciparum [1]) was “Not Active”, the Activity (Vero) was “Non-toxic” and the IC50 (Plasmodium falciparum [4]) was “Not Active”.
For `Cc1ccc(C2OOC(c3ccc(CNc4ccccc4C)cc3)OO2)cc1` (configuration not stated), the IC50 (Plasmodium falciparum [1]) was “Not Active”, the Activity (Vero) was “Non-toxic” and the IC50 (Plasmodium falciparum [4]) was “Not Active”.
For `Cc1ccc(NCc2ccc(C3OOC(c4ccc(C)cc4)OO3)cc2)cc1` (configuration not stated), the IC50 (Plasmodium falciparum [1]) was “Not Active”, the Activity (Vero) was “Non-toxic” and the IC50 (Plasmodium falciparum [4]) was “Not Active”.
With `Cc1ccc(C2OOC(c3ccc(CNc4cccc(Cl)c4)cc3)OO2)cc1` (configuration not stated) the IC50 (Plasmodium falciparum [1]) was “Not Active”, the Activity (Vero) was “Non-toxic” and the IC50 (Plasmodium falciparum [4]) was “Not Active”.
